# MPTP block – permeability transition pore inhibition; 1.4% of 360,000 active; isolated mouse mitochondria, Ca2+ swelling absorbance, 30 min; AID 602449; inhibition, % at 10 µM;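 active = inhibition of 50% or more, scaled per plate between neutral and stimulator controls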;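 note: 0% = DMSO wells given calcium and 100% = 1 mM EGTA wells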
# UPR XBP1 act – adaptive UPR (XBP1) activation. CHO-XBP1 luciferase reporter, IRE1-XBP1 UPR activation, luminescence; percent of tunicamycin response, DMSO as zero. activation, % at 20 µM. 0.33% of 330,000 active. AID 463104;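 active = versus positive control, 20 µM dose yields 30% or more activation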;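 note: 100% = tunicamycin at 10 µg/mL and 0% = DMSO only wells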
#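 assay system = CHO-XBP1 luciferase reporter cells | amount = 1000 cells/well | buffer or medium = F12 plus 10% FBS | compound dosing = single point, 20 µM final compound, 1% DMSO | incubation = 16-18 h cell attachment at 37 °C, then 6 h compound exposure | detection = Steady-Glo luminescence read | controls = tunicamycin 10 µg/mL and vehicle-only wells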
# CHOP inh – CHOP inhibition in unfolded protein response; CHO-K1 CHOP-promoter luciferase, tunicamycin-induced, 15-18 h; inhibition, % at 10 µM; 3.8% of 220,000 active;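 active = compounds that reduced the stress-induced luciferase reporter signal by more than about 70% of percent inhibition, limit read from the data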;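 note: 0% = tunicamycin plus vehicle and 100% = wells without tunicamycin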
# aDG glyco up – alpha-DG glycosylation activation. AID 624168. Pro5-aDG cells, alpha-DG glycosylation AlphaScreen (IIH6); 0% Pro5, 100% B10-LARGE cell signal. 0.22% of 360,000 active. activation, % at 10 µM;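 active = activation of at least 8% versus controls, or a plate z-score of at least 8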;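 note: Pro5 are CHO cells carrying HIG-tagged alpha-DG that lacks glycosylation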
# UPR CHOP act – apoptotic UPR (CHOP) activation | activation, % at 10 µM | CHO-CHOP luciferase reporter, luminescence; percent of tunicamycin response over DMSO baseline | 0.34% of 330,000 active | AID 449763;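 active = at 10 µM dose, activation of 40% or more, normalized to positive control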;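 note: 100% = tunicamycin at 10 µg/mL and 0% = DMSO alone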
#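 Test system: CHO CHOP reporter cells. Input: 500 CHO-CHOP cells per well. Medium: F12 with 10% FBS. Technique: luciferase luminescence. Measure: percent activation relative to tunicamycin control. Dosing: 10 µM compound, 0.5% DMSO. Timing: 16-18 h cell attachment, then 6 h compound exposure, 37 °C.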
# NR3A LBD binder – modulates the human NR3A ligand-binding domain. NR3A LBD differential scanning fluorimetry, Tm shift; 0% = protein alone, 100% = glycine-bound protein. Tm shift relative to glycine control, % at 25 µM. 2.5% of 340,000 active;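 active = melting temperature shift of at least 10% of the positive control shift, at one fixed dose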
# UPR XBP1 confirm – adaptive UPR (XBP1) activation, confirmed; shares compounds with UPR XBP1 act; CHO-XBP1 IRE1-XBP1 luciferase reporter, luminescence; activation, % at 20 µM; 63% of 1,000 active; AID 485299;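 active = reporter signal at least 30% of the positive control's activation in two or more of four replicate wells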;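 note: plate controls were DMSO negative control for no effect and tunicamycin 10 µg/mL positive control for full effect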
# An asterisk follows results filed as active; x = not tested or not shown. Rows were chosen to be rich in hits. Some 5.6% of all compounds tested hit in one or more screens of this group.
SMILES,MPTP block,UPR XBP1 act,CHOP inh,aDG glyco up,UPR CHOP act,NR3A LBD binder,UPR XBP1 confirm
COc1ccc(C(=O)Oc2cc3c4c(c2)C(C)=CC(C)(C)N4C(=O)C3=O)cc1OC,3,65*,-3,0,4,-1,31*
O=c1cc(N2CCc3ccccc3C2)[nH]c(=O)n1Cc1ccc(F)cc1,-1,42*,-1,0,-2,-5,0
CC1CCc2nc(NC(=O)Cc3cccs3)sc2C1 (stereo not given),-2,3,7,0,4,-3,x
CCCCNc1c(-c2ccc(-c3ccc(C(C)=O)cc3)c(OC)c2)nc2cc(C)ccn12,2,40*,x,4,9,-16,38*
CCN(C[C@H]1N[C@@](C)(C(=O)OC)[C@H]2C(=O)N(Cc3ccccc3)C(=O)[C@@H]12)C(=O)Nc1ccc(F)cc1,-2,-1,x,0,-1,2,x
c1cc(SC2CCCCC2)cc(-c2nc3cnccn3c2NC2CCCCC2)c1,2,196*,x,4,8,-10,171*
O=C(CSc1nc2ccc(Cl)cc2[nH]1)NCCc1ccccc1,-17,-1,18,0,1,-7,x
Nc1[nH]n(-c2ccccc2)c(=O)c1N=Nc1ccc2c(c1)OCCO2,2,-4,1,0,1,6,x
CCOC(=O)c1nnc(-c2ccccc2)nc1Sc1c(Cl)cccc1Cl,-1,47*,14,0,26,2,97*
N#Cc1sc(NCc2cccc(Cl)c2)nc1Cl,10,4,x,0,0,-14,x
Clc1ccccc1-c1ccc(/C=N/Nc2nncc(-c3ccccc3)n2)o1,2,41*,57,0,-1,-12,28
CCCCCCNC(=O)CNC(=S)N(Cc1cccs1)C1CCCCC1,0,0,x,0,1,-1,x
COc1cccc(N2CCN(C(=O)CSc3ccc(F)cc3)CC2)c1,1,1,15,0,0,4,x
O=C1CCN(CCc2ccccc2)CCN1CCSc1ccccc1,0,2,x,0,3,-1,x
Cn1c(NC(=O)/C=C/c2ccccc2)cc(=O)n(C)c1=O,0,-3,-15,1,7,-2,x
O=C(Nc1ccc([N+](=O)[O-])cc1)C(Cc1ccccc1)N1C(=O)c2cccc3cccc(c23)C1=O (stereo not given),2,42*,-33,-1,24,11*,46*
O=S(=O)(c1ccc(S(=O)(=O)N2CCCC2)cc1)N1CCCCCC1,1,0,0,0,-1,1,x
Cc1ccc(NC(=O)c2nc[nH]c2C(=O)NCCCNC(=O)c2[nH]cnc2C(=O)Nc2ccc(C)cc2)cc1,1,61*,x,-1,3,7,34*
O=C(Nc1ccccc1)N1CCSc2cc(Cl)ccc21,6,2,53,1,-2,-7,x
CN(C)CCCN(C(=O)c1ccc(S(=O)(=O)N2CCc3ccccc3C2)cc1)c1nc2ccc(F)cc2s1,3,31*,x,0,24,4,71*
CC1CCN(Cc2c(C(=O)N/N=C/c3ccc(C(F)(F)F)cc3)nnn2-c2nonc2N)CC1,4,30*,x,0,4,6,40*
CCn1c(CNC(=O)COc2ccc(C(C)C)cc2)nnc1SCC(=O)Nc1ccccc1F,-2,-2,66,0,0,0,x
Cn1nnnc1Sc1ncnc2scc(-c3ccc(Cl)cc3)c12,-2,46*,x,0,1,0,113*
CC1CN(S(=O)(=O)c2cccc(C(=O)Nc3ccc(S(=O)(=O)NC4=NCCCCC4)cc3)c2)CC(C)O1 (stereo not given),0,-2,x,0,1,0,x
Cc1cccc(NC(=O)c2nc[nH]c2C(=O)N2CCc3ccccc3C2)c1,3,-2,x,0,0,-9,x
SMILES,MPTP block,UPR XBP1 act,CHOP inh,aDG glyco up,UPR CHOP act,NR3A LBD binder,UPR XBP1 confirm
O=C(COC(=O)c1cc(Br)ccc1Cl)NC(=O)NCc1ccccc1,2,0,-6,0,-2,-3,x
CCCCN(C(=O)C1CC(=O)N(CCc2ccc(OC)c(OC)c2)C1)c1c(N)n(CC(C)C)c(=O)[nH]c1=O (stereo not given),0,x,x,0,x,-1,x
CN(C)CCCN(C(=O)c1ccc(S(=O)(=O)N2CCc3ccccc32)cc1)c1nc2ccc(F)cc2s1,0,5,x,0,3,-2,x
CCOC(=O)C1=C(C)n2c(s/c(=C/c3cccc([N+](=O)[O-])c3)c2=O)=NC1c1ccc(O)c(OC)c1 (stereo not given),-1,45*,30,0,38,-4,86*
NS(=O)(=O)c1ccc(NC(=S)NC(=O)c2ccc(-c3ccccc3)cc2)cc1,3,50*,-9,0,15,1,25
Cc1ccc(-c2nnn(CC(=O)N(Cc3cccs3)C(C(=O)NC3CCCCC3)c3ccco3)n2)o1 (stereo not given),3,48*,17,0,1,0,39*
O=[N+]([O-])c1ccc(-c2nc(Nc3cccc(O)c3)c3ccccc3n2)cc1,3,34*,x,0,5,30*,20
CCc1cccc(C)c1NC(=S)N(CCN(C)C)C(C)c1cccnc1 (stereo not given),-1,0,2,0,-2,0,x
COc1cc2c(cc1NC(=S)NC(=O)/C=C/c1ccco1)oc1ccccc12,3,52*,-43,0,11,2,77*
COc1cc(-c2noc(C)c2C#Cc2ccc(N)cc2)cc(OC)c1OC,0,59*,x,0,3,-11,24
O=C(COc1ccccc1)Nc1nnc(-c2ccc(Cl)cc2)o1,0,-3,x,0,-1,-4,x
Nc1ccc(NC(=O)NC2CCCCC2)cc1,-3,-3,-1,0,-1,-1,x
COc1ccc(C(=O)Nc2cccc(/C=C/c3nc4ccccc4c(=O)[nH]3)c2)cc1,2,52*,91*,0,5,9,69*
Brc1ccc2c(c1)C(c1ccc(N3CCOCC3)cc1)=NNC(c1cccs1)=N2,3,88*,27,-1,3,-6,81*
COc1ccc(-c2nn(C)c(=O)c3ccccc23)cc1NC(=O)Cn1nc(C)c2ccccc2c1=O,0,56*,40,0,0,-2,82*
